Screening results: PubChem, several laboratories
Hits are enriched below; roughly 2.5% of the tested compounds scored in any of these assays.
NTR1 agonist = activates human neurotensin receptor 1; P30989; NTR1-U2OS beta-arrestin-GFP spot imaging, agonist mode; activation, % at 20 µM; 0.17% of 330,000 active; AID 493036;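 active = activation at or above 40% of the spot to cytoplasm intensity ratio, with at least 20 cells analyzed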
Target sequence (P30989 whole entry, looked up): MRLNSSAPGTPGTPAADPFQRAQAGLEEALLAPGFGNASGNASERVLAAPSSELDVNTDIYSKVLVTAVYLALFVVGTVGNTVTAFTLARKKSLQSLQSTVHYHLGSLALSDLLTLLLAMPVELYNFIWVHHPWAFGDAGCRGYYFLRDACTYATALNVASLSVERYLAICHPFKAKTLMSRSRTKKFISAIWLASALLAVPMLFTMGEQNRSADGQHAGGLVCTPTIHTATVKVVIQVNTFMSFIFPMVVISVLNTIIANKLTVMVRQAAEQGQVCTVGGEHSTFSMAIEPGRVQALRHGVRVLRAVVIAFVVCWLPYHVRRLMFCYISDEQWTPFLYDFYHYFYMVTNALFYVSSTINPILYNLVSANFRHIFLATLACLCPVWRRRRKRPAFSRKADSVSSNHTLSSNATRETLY
NR1D1 modulator = modulators of human Rev-erb alpha DNA binding. activity, % at 10 µM. 0.79% of 370,000 active. P20393. AID 1259318. Rev-erbα–FITC-DNA binding, fluorescence polarization, 90 min;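 active = activity above about 14%, limit read from the data; passing the limit was not always enough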
PG9 Ab binder = small molecules binding HIV-1 gp120 antibody PG9. 0.43% of 360,000 active. AID 624416. inhibition, % at 6.7 µM. TR-FRET gp120-PG9 antibody binding; in the data active = inhibition above about 8.5%
MC4R antagonist = blocks human MC4R cAMP signaling | P32245 | 0.48% of 360,000 active | inhibition, % at 6.5 µM | MC4R-expressing cells, MTII-stimulated cAMP, LANCE TR-FRET;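 active = inhibition above its plate's cutoff, the mean of tested wells on that plate plus 3 SD, cut at about 29% in these data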
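Assay system: U2OS cells stably expressing human melanocortin 4 receptor (MC4R) / Dosing: 6.5 µM / Timing: compound 30 min, challenge 1 h, detection 1 h / Measured by: Eu-cAMP/anti-cAMP TR-FRET, emission 671 nm / Replicates: singlicate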
MC4R barr agon = human MC4R agonism via beta-arrestin; U2OS MC4R beta-arrestin complementation, luminescence; percent of melanotan II response, DMSO zero; activation, % at 8.9 µM; 0.98% of 360,000 active;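 active = activation above a per-plate cutoff, the mean activation of sample wells on that plate plus 3 SD, cut at about 8% in these data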
Of the large screens only hits and unclear results are named; the others gave an inactive call.

C[C@@H]1CC=C[C@H]2[C@H]1C(=O)N(Cc1ccccc1)[C@H]2c1ccc2ccccc2c1	none
CC(=O)n1cc(N(C(=O)CCl)c2ccccc2)c2ccccc21	MC4R barr agon 17
CN(C)c1ccc(NC(=O)Cn2ncn3c(cc4ccccc43)c2=O)cc1	none
O=C(NCCc1ccccn1)c1ccc2c(c1)ncn2C1CCCCC1	none (no result: NTR1 agonist, PG9 Ab binder, MC4R antagonist, MC4R barr agon)
CCCC#C/C(CCC)=C1\c2ccccc2C(=O)N1c1ccccc1	none (no result: NTR1 agonist, MC4R antagonist, MC4R barr agon)
COc1cccc(CNC(=O)Cn2c(-c3ccccc3)cc(C(C)=O)c2C)c1OC	none (no result: NTR1 agonist, PG9 Ab binder, MC4R antagonist, MC4R barr agon)
Cc1ccccc1OCC(=O)Nc1sc2c(c1C#N)CC(C)(C)NC2(C)C	none
O=C(/C=C/c1ccco1)NC(=S)Nc1ccc(N2CCOCC2)c(Cl)c1	MC4R barr agon 22
CCCCc1c(-c2ccccc2OC)ncn1Cc1ccccc1F	none (no result: NTR1 agonist, MC4R antagonist, MC4R barr agon)
COC(=O)C1=C(C)N(Cc2ccccc2C(F)(F)F)C(=NCc2ccc(OC)cc2)NC1c1ccc(F)cc1 (stereo unspecified)	none (no result: NTR1 agonist, MC4R antagonist, MC4R barr agon)
CC(=O)C1=C(C)N(Cc2ccc(Br)cc2)C(=S)NC1c1ccc(F)cc1 (stereo unspecified)	none (no result: NTR1 agonist, MC4R antagonist, MC4R barr agon)
Fc1ccc(N=c2ssnc2Cl)c(F)c1	MC4R antagonist 28.6
c1ccc(CN2CCN(c3nc(NCc4ccco4)c4ccccc4n3)CC2)cc1	NTR1 agonist 44
CCc1cccc(NS(=O)(=O)c2ccc(-n3cccn3)cc2)c1	MC4R barr agon 8.3
O=C(CCl)N(c1ccccc1)c1c[nH]c2ccccc12	MC4R barr agon 19
Cc1ccc2nc(N(CCCN(C)C)C(=O)c3ccc(S(=O)(=O)N4CCc5ccccc5C4)cc3)sc2c1	MC4R barr agon 8.7
CCCCN1CC[C@H](C)Oc2cc(Br)ccc2S1(=O)=O	none (no result: NTR1 agonist, PG9 Ab binder, MC4R antagonist, MC4R barr agon)
COC(=O)C(C(=O)OC)C(c1ccccc1)C(C(=O)c1ccccc1)[N+](=O)[O-] (stereo unspecified)	none
CN(N=O)C(=O)N[C@@H]1[C@@H](O)[C@H](O)[C@@H](CO)O[C@@H]1O	none (no result: NTR1 agonist, PG9 Ab binder, MC4R antagonist, MC4R barr agon)
Cn1ncc2c(O/N=C(\N)c3ccc(C(C)(C)C)cc3)ncnc21	MC4R barr agon 36.5 (no result: NR1D1 modulator, PG9 Ab binder)
CC1CCN(CCNC(=O)c2ccc3c(=O)n(Cc4ccc(Cl)cc4)c(=S)[nH]c3c2)CC1	MC4R barr agon 9.9 (no result: NR1D1 modulator, PG9 Ab binder)
COC(=O)C1=C(C)N(Cc2cccc(C(F)(F)F)c2)C(=NCC2CC2)NC1c1cccc(C(F)(F)F)c1 (stereo unspecified)	none (no result: NTR1 agonist, MC4R antagonist, MC4R barr agon)
COc1ccc(C[C@H]2CN3C(=NC[C@@H]3Cc3ccc(O)cc3)N2CCNC(=O)c2ccc(C)c(Br)c2)cc1	none
COc1ccc(/C=C(/C(=O)c2ccc(Cl)cc2Cl)n2cncn2)cc1	none
CC(=O)n1cc(N(C(=O)CCl)c2ccc([N+](=O)[O-])cc2)c2ccccc21	MC4R antagonist 32
O=C(CSc1ccc([N+](=O)[O-])cc1)NNC(=O)c1ccccc1F	none
CC(=O)N1CCN(c2ccc(N3CCN(C(C)=O)[C@@H](C)C3)c(C)c2)[C@@H](C)C1	none (no result: NTR1 agonist, MC4R antagonist, MC4R barr agon)
O=C1c2ccccc2C(c2nnnn2Cc2ccccc2)N1Cc1ccc(F)cc1 (stereo unspecified)	none (no result: NTR1 agonist, MC4R antagonist, MC4R barr agon)
COc1ccc(C2NCCc3c2[nH]c2ccccc32)cc1COc1ccc(F)cc1 (stereo unspecified)	MC4R barr agon 24.1
COCC(=O)N(C)[C@H]1C[C@H]2c3[nH]c4cccc(-c5cccc(F)c5)c4c3CCN2C(=O)[C@H]1[C@H](C)O	none (no result: NTR1 agonist, PG9 Ab binder, MC4R antagonist, MC4R barr agon)
CC(C)OC(=O)C(C(=O)OC(C)C)=C1SC=CS1	none (no result: NTR1 agonist, PG9 Ab binder, MC4R antagonist, MC4R barr agon)
O=C(NCCOc1ccccc1)C1Nc2ccc(C(F)(F)F)cc2C2c3ccccc3CC12 (stereo unspecified)	none
Cc1ccc(NS(=O)(=O)c2ccc(-n3cccn3)cc2)cc1C	MC4R barr agon 9.4
COC(=O)C1=C(C)N(Cc2cccc(C(F)(F)F)c2)C(=NCc2cc(OC)c(OC)c(OC)c2)NC1c1cccc(C(F)(F)F)c1 (stereo unspecified)	none (no result: NTR1 agonist, MC4R antagonist, MC4R barr agon)
O=C(COC(=O)COc1cccc(C(F)(F)F)c1)NC(=O)NC1CCCCC1	MC4R barr agon 8.7
COc1ccc(/C=C/C(=O)OCC(=O)c2ccc3c(c2)NC(=O)CO3)cc1	MC4R barr agon 13
C[C@@H](C[C@@H](O)[C@H](O)C(C)(C)O)[C@@H]1CC[C@]2(C)C3=CC[C@H]4C(C)(C)C(=O)CC[C@]4(C)[C@H]3CC[C@@]12C	MC4R barr agon 9.4
O=C(Nc1ccccc1)OCCN1C(=O)CCC12CCC(c1ccc(Cl)cc1)CC2 (stereo unspecified)	none (no result: NTR1 agonist, PG9 Ab binder, MC4R antagonist, MC4R barr agon)
CCN(C)C(=O)CN1C(=O)C2CCCCN2C(=O)c2ccccc21 (stereo unspecified)	none (no result: NTR1 agonist, PG9 Ab binder, MC4R antagonist, MC4R barr agon)
C=CCN1C(=O)[C@H](CC(=O)NCC23CC4CC(CC(C4)C2)C3)[C@@]2(C(=O)OCC)CCCC=C12	none (no result: NTR1 agonist, PG9 Ab binder, MC4R antagonist, MC4R barr agon)
CN(C)c1ccc(C#Cc2ccc3cc(CCO)oc(=O)c3c2)cc1	MC4R antagonist 43 (no result: NR1D1 modulator, PG9 Ab binder)
CC(C)CCn1cnc2c([nH]c3cccc(Cl)c32)c1=O	MC4R barr agon 9.4
CC1CCC2(CC1)OCC1(CCC3(COC4(CCC(C)CC4)OC3)C1=O)CO2 (stereo unspecified)	MC4R barr agon 9.2
CCOC(=O)CN(C(=O)Cn1nnc(-c2ccc(OC)cc2)n1)C(C(=O)NC1CCCC1)c1ccc(F)cc1 (stereo unspecified)	none
CN(C)CCCN(C(=O)c1ccc2c(c1)CCCC2)c1nc2cc3c(cc2s1)OCO3	MC4R barr agon 8.6
CN(C)CCCN(C(=O)c1ccc(S(=O)(=O)N2CCc3ccccc3C2)cc1)c1nc2ccc(F)cc2s1	MC4R barr agon 17.1
COc1ccc(C(C(=O)NC2CCCCC2)N(C(=O)CCl)c2ccc(C)cc2)cc1 (stereo unspecified)	MC4R barr agon 18.4
O=C(NC(c1ccccc1)c1cnccn1)C1CCN(CCOc2ccc(Cl)cc2Cl)CC1 (stereo unspecified)	none (no result: NTR1 agonist)
COc1cccc(NC(=O)c2cc(-c3cccnc3)nc3c(Cl)cccc23)c1	MC4R barr agon 11.8
CCOc1ccc(-n2c(N)c(-c3nc4ccccc4[nH]3)sc2=S)cc1	MC4R barr agon 8.8
CCOC(=O)Nc1ccc(OC(=O)Oc2ccc(NC(=O)OCC)cc2)cc1	MC4R barr agon 9.5 (no result: NTR1 agonist)
OCCN1CCN(C2CCC(c3ccc(F)cc3)c3ccc(F)cc32)CC1 (stereo unspecified)	MC4R barr agon 9.0
NC(=O)C1CSSCCC(=O)NC(CCCCN=C(N)N)C(=O)NCC(=O)NC(CC(=O)O)C(=O)NC(Cc2c[nH]c3ccccc23)C(=O)N2CCCC2C(=O)N1 (stereo unspecified)	none (no result: NTR1 agonist, PG9 Ab binder, MC4R antagonist, MC4R barr agon)
COc1ccc(C(C(=O)NC2CCCCC2)N(C(=O)CCl)c2cccc(Cl)c2)cc1 (stereo unspecified)	MC4R barr agon 25.1 (no result: NTR1 agonist)
Cc1ccc(S(=O)(=O)c2cc3cc(Br)ccc3oc2=O)cc1	none
Cc1ccc(NC(=O)c2ccc(C#CC3(O)CCCCC3)cc2)cc1C	MC4R barr agon 9.0
Cc1cc(C)c2sc(N(CCN(C)C)C(=O)CCS(=O)(=O)c3ccccc3)nc2c1	MC4R barr agon 9.2
C[C@H]1O[C@@H](O[C@H]2[C@@H](O)C[C@H](O[C@H]3[C@@H](O)C[C@H](O[C@H]4CC[C@@]5(C)[C@H](CC[C@@H]6[C@@H]5C[C@@H](O)[C@]5(C)[C@@H](C7=CC(=O)OC7)CC[C@]65O)C4)O[C@@H]3C)O[C@@H]2C)C[C@H](O)[C@@H]1O	MC4R barr agon 39
